# The list is not random: actives were taken first. Their share in the collection is about 2.9%.
# ERAP1 HTS inh: inhibitors of human ERAP1 aminopeptidase. Q9NZ08. recombinant ERAP1, Leu-AMC fluorescence, 60 min. inhibition, % at 10.7 µM. hit rate 0.15% among 340,000. AID 652197;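 active = mean replicate inhibition of at least 30%, or all replicates individually reaching that 30% level; inactive = mean below 30% and not every replicate reaching it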;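 note: 0% = neutral control wells and 100% = L-leucinethiol positive control wells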
# CAL PDZ FP-1: blocks peptide binding to the human CAL PDZ domain; Q9HD26; purified CAL PDZ, TMR-peptide fluorescence polarization, 1 h; inhibition, % at 24.9 µM; hit rate 0.92% among 300,000;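 active = mean inhibition of at least 30% with at least half of replicates also reaching 30%; inconclusive = no clear call, values can overlap the other calls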;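 note: 0% = DMSO neutral control and 100% = excess unlabeled competitor peptide PRC23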
# CAL PDZ FP-2: human CAL PDZ-peptide interaction inhibition | purified CAL PDZ, TMR-peptide fluorescence polarization, 1 h | inhibition, % at 20 µM | hit rate 0.02% among 330,000;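 active = highest replicate inhibition of at least 40%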;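 note: plate controls were DMSO neutral control wells for no effect and unlabeled competitor peptide control wells for full effect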
#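 Test system: tagged CAL PDZ domain / Buffer or medium: sodium phosphate/NaCl buffer pH 7.4 with TCEP, IgG, Thesit / Reagent: TMR-labelled reporter peptide T*-PRC34 bound in PDZ groove / Compound dosing: single point, 20 µM / Schedule: 1 h incubation at room temperature before polarization reading / Technique: fluorescence polarization (mP) / Benchmarks: unlabelled peptide, DMSO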
# S100A4 MyoIIA: S100A4-myosin IIA interaction inhibition; S100A4/TAMRA-MyoIIA peptide fluorescence polarization; P26447; inhibition, % at 10.7 µM; AID 652163; hit rate 0.14% among 360,000;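 active = mean inhibition of at least 70% across replicates, with every replicate also reaching that level; inconclusive = mean inhibition reaches 70% but some replicates fall short; inactive = mean inhibition below 70%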
# Target sequence (P26447 whole entry, looked up): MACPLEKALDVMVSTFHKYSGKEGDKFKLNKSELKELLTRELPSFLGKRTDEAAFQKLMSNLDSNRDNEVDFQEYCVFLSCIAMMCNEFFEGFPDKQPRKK
#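 Material: S100A4 monomer protein | Medium: HEPES pH 7.2 with CaCl2, KCl, NaCl, DTT, Triton | Reagent: Labelled myosin peptide probe, 5 nM | Doses: One dose per compound | Times: 5 min incubation before reading | Benchmarks: Neutral control DMSO, positive control TFP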
# SIRT5 inh: blocks human SIRT5 desuccinylation of peptide; Purified SirT5, succinyl-peptide AMC, trypsin-coupled fluorescence; hit rate 1.1% among 330,000; inhibition, % at 15 µM; Q9NXA8; in the data active = inhibition above about 15%; inconclusive = no clear call, values can overlap the other calls
# Target sequence (Q9NXA8 whole entry, looked up): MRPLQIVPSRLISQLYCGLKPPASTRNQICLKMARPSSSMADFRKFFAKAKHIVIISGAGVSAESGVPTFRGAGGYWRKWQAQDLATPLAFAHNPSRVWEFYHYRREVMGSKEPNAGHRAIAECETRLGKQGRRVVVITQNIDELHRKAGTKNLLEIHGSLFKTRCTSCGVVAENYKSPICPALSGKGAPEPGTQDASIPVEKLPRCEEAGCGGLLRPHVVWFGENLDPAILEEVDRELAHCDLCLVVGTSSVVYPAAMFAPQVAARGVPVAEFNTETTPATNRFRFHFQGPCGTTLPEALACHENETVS
# DENV2 CPE rescue: protects cells from dengue virus 2 cytopathic effect; DENV2-infected cells, cytopathic effect rescue, plate reader; CPE inhibition, % at 9.99 µM; hit rate 1.7% among 350,000; AID 651640; in the data active = CPE inhibition above about 20%, passing the limit was not always enough; inconclusive = no clear call, values can overlap the other calls; tested in BHK-21 cells;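 note: 0% = median of neutral control wells and 100% = median of positive control wells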
# * hit, by the source's call; ? = inconclusive; / = no result shown; ! = not confirmed by another sample.
SMILES,ERAP1 HTS inh,CAL PDZ FP-1,CAL PDZ FP-2,S100A4 MyoIIA,SIRT5 inh,DENV2 CPE rescue
CCN1CCN(Cc2ccc(NC(=O)c3cc(NC(=O)c4cc(C)on4)cc(OC)c3)cc2C(F)(F)F)CC1,-2,-10,-9,13,-2,-9
COCCNC(=O)C[C@@H]1CC[C@@H](NS(=O)(=O)c2ccc(C)cc2)[C@@H](CO)O1,-1,/,/,7,-2,10
CCCN(C)C[C@H]1OCCCC[C@@H](C)Oc2ccc(NC(=O)Nc3ccc4c(c3)OCO4)cc2C(=O)N([C@H](C)CO)C[C@@H]1C,-2,/,/,4,2,15
CCCC#Cc1ccc2c(c1)O[C@@H](CN(C)C(=O)Nc1ccccc1F)[C@H](C)CN([C@H](C)CO)S2(=O)=O,-2,/,/,15,20*,-3
CCOC(=O)c1ccc(NC(=O)c2nc[nH]c2C(=O)NC2CCN(C(=O)OC(C)(C)C)CC2)cc1,0,0,0,4,/,68*
CCCNC(=O)C[C@H]1CC[C@H]2[C@@H](COC[C@@H](O)CN2Cc2ccc(Cl)c(Cl)c2)O1,1,/,/,0,0,-8
C[C@H](CO)N1C[C@H](C)[C@H](CN(C)S(=O)(=O)c2ccccc2)OCCCC[C@H](C)Oc2ccc(NC(=O)CCCN(C)C)cc2C1=O,-2,/,/,0,-4,-4
CCCCCC(=O)N1C[C@@H](O)[C@H](n2cc(COC(=O)c3ccccc3)nn2)C[C@@H]1c1ccc(C)cc1,0,/,/,-8,-1,74*
COc1ccc(NC(=O)c2cccnc2N2CCCCC2)cc1,/,-2,-1,/,/,/
COc1ccc(NC(=O)Nc2ccc3c(c2)[C@H]2C[C@@H](CC(=O)NCc4ccc5c(c4)OCO5)O[C@@H](CO)[C@H]2O3)cc1,3,/,/,-4,3,-7
O=S1(=O)CCO[C@H]2Cc3ccccc3[C@H]2N1Cc1ccc(Cl)cc1,/,-2,1,-1,/,85*
Cc1noc(C)c1NC(=O)Nc1ccc2c(c1)C(=O)N([C@@H](C)CO)C[C@H](C)[C@@H](CN(C)Cc1ccc(-c3ccccc3)cc1)O2,-1,/,/,-5,6,4
CNC[C@@H]1Oc2ccc(NS(=O)(=O)c3ccc(OC)cc3)cc2C(=O)N([C@H](C)CO)C[C@H]1C,3,/,/,5,0,-11
O=C1c2ccccc2C(c2nnnn2Cc2ccccc2)N1Cc1ccco1 (centres undefined),/,/,/,-5,15*,-5
Cc1ccc(NC(=O)C(=O)NCC2CCCN2S(=O)(=O)c2cccs2)cc1 (centres undefined),2,-1,-3,-6,-1,38*
CC1(C)OC(=O)C(=Cc2ccc(-c3ccc(Cl)c(C(=O)O)c3)o2)C(=O)O1,-9,-2,-2,-2,5,14
C[C@H]1CN([C@@H](C)CO)C(=O)CCCn2cc(nn2)CO[C@H]1CN(C)Cc1cccc2c1OCCCO2,1,/,/,6,-5,7
CC(C)(C)c1ccc(C(=O)C2CCCN(C(=O)c3ccccn3)C2)cc1 (centres undefined),-1,-2,-2,0,0,6
C[C@@H]1CN([C@@H](C)CO)C(=O)c2cccc(N(C)C)c2O[C@H]1CN(C)C(=O)Nc1ccccc1,-1,/,/,-48,3,30*
COCC#Cc1ccc2c(c1)O[C@@H](CN(C)C(=O)Nc1ccc(OC)cc1)[C@H](C)CN([C@@H](C)CO)S2(=O)=O,0,/,/,-7,4,?
C[C@@H](NC(=O)C[C@@H]1C[C@@H]2c3cc(NC(=O)c4ccc5c(c4)OCO5)ccc3O[C@@H]2[C@H](CO)O1)c1ccccc1,1,/,/,4,15*,5
Cc1ccc(S(=O)(=O)N=Nc2c(O)[nH]c3ccccc23)cc1,/,32*,-1,/,/,/
CCOc1ccc(/C=N/NC(=O)c2ccccc2O)cc1CN1CC2CC(C1)c1cccc(=O)n1C2 (centres undefined),1,-5,-1,25,/,58*
Cc1cc(Br)ccc1NC(=O)CN1CCN(c2ccccn2)CC1,3,75*,/,3,-3,12
CC(C)NC(=O)N[C@H]1CC[C@H](CC(=O)O)O[C@H]1CO,-1,/,/,0,5,-1
SMILES,ERAP1 HTS inh,CAL PDZ FP-1,CAL PDZ FP-2,S100A4 MyoIIA,SIRT5 inh,DENV2 CPE rescue
CCC(=O)N1CC2(C1)CN(CC1CCCCC1)[C@@H](CO)c1c2c2ccc(OC)cc2n1C,-9,/,/,-10,2,16
CCC(=O)N1CC2(C1)CN(Cc1cccc(F)c1)[C@@H](CO)c1c2c2ccc(OC)cc2n1C,/,/,/,-1,4,0
CC(OC(=O)CC1CCCCC1)C(=O)Nc1ccc(F)cc1 (centres undefined),1,-3,-2,-11,21*,-4
Cc1ccc(S(=O)(=O)Nc2ccc3c(c2)C(=O)N([C@@H](C)CO)C[C@@H](C)[C@H](CN(C)S(=O)(=O)c2ccccc2)OCCCC[C@H](C)O3)cc1,1,/,/,12,13,-8
O=C1NN(c2ccc(Cl)c(Cl)c2)C(=O)/C1=C/c1ccc(-c2ccccc2C(=O)O)o1,1,-5,-1,-4,13,5
CCNC(=O)C[C@H]1CC[C@H]2[C@@H](COc3ccc(NC(=O)Nc4ccc(Cl)cc4)cc3C(=O)N2C)O1,-2,/,/,-6,2,2
C[C@@H]1CN([C@@H](C)CO)C(=O)c2cc(NC(=O)Cc3cn(C)c4ccccc34)ccc2O[C@H]1CN(C)C(=O)Nc1ccccc1,-2,/,/,-14,/,35*
C[C@@H]1CCCCO[C@H](CN(C)S(C)(=O)=O)[C@@H](C)CN([C@@H](C)CO)C(=O)c2cc(NC(=O)Nc3ccc(F)cc3)ccc2O1,/,/,/,/,/,-5
O=C(NC1Cc2ccccc2C1)[C@@H]1N[C@@H]2c3ccc(C4=CCCCC4)c(=O)n3C[C@@H]2[C@H]1CO,2,/,/,-12,-2,-6
Cc1noc(C)c1NC(=O)Nc1ccc2c(c1)CC(=O)N([C@H](C)CO)C[C@H](C)[C@H](CN(C)C(=O)Nc1ccccc1)O2,3,/,/,2,-1,20*
O=S(=O)([O-])CCC[n+]1ccc(Oc2ccccc2)cc1,50*,-5,-1,0,0,-2
CCCCOc1ccc(C(=O)NCCOc2cccc(OC)c2)cc1,0,-3,0,-9,-2,53*
CCCCN1CC(=O)N2[C@H](c3ccc(Cl)cc3)[C@@H]3C(=O)N(CC)C(=O)[C@@H]3[C@]2(Cc2ccccc2)C1=O,-3,-1,0,-5,-4,-8
O=C(Nc1ccc(F)cc1)N[C@@H]1CC[C@@H](CCn2cc(-c3ccc(F)cc3)nn2)O[C@H]1CO,4,/,/,3,5,22*
C[C@@H]1CCCCO[C@@H](CN(C)C(=O)Cc2ccccc2)[C@@H](C)CN([C@H](C)CO)C(=O)c2cc(NC(=O)CCC(F)(F)F)ccc2O1,/,/,/,/,/,-4
CCCOc1ccc(C(=O)NC(=S)N2CCN(c3cc4c(cc3F)c(=O)c(C(=O)O)cn4CC)CC2)cc1,-1,-2,-2,-1,5,53*
O=C(Nc1ccc2c(c1)OCCO2)c1cccc(C(=O)Nc2ccc3c(c2)OCCO3)c1,0,-4,/,-6,1,26*

# Screens (PubChem)
